PGE2 EP2 inh – blocks the human prostaglandin E2 receptor EP2; P43116; C6 glioma cells expressing human EP2, cAMP TR-FRET; cells stimulated with saturating PGE2; inhibition, % at 25 µM; 0.52% of 260,000 active;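 active means percent inhibition above 40 after rounding to a whole number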;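 further: rat C6 glioma host cells with rolipram phosphodiesterase inhibitor present; the protocol text gives 20 µM as final concentration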
Target sequence (P43116 whole entry, looked up): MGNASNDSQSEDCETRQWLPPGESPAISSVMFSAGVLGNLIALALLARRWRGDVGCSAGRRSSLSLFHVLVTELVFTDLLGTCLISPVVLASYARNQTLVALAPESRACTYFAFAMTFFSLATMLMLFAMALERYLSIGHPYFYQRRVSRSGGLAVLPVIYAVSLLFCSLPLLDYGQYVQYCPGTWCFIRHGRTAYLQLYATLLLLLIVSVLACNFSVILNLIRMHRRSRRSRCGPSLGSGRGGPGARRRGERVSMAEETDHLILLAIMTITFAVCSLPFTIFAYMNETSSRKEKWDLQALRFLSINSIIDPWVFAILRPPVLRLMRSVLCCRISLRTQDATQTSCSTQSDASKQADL
FXIa inh – blocks human coagulation factor XIa protease activity; P03951; inhibition, % at 5 µM; 0.14% of 220,000 active; purified FXIa, Boc-Glu-Ala-Arg-AMC fluorogenic substrate;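 active means inhibition of at least 40%; inactive means inhibition below 40%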;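 further: fluorescence of freed AMC excited at 355 nm; 0% = enzyme without compound and 100% = no enzyme blank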
FXIIa inh 1536 – blocks human coagulation factor XIIa protease activity; P00748; purified FXIIa, Boc-QGR-AMC fluorogenic substrate, 2 h; inhibition, % at 5 µM; 0.3% of 220,000 active; in the data active means inhibition above about 40%;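 further: 0% = enzyme with no compound and 100% = blank without enzyme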
Thrombin inh – thrombin (human) inhibition | alpha-thrombin, Boc-VPR-AMC fluorogenic substrate cleavage | inhibition, % at 5 µM | 0.26% of 220,000 active;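 active means inhibition at or above 40%; inactive means inhibition below 40%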;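 further: 0% = enzyme with no compound and 100% = wells without enzyme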
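Material: human alpha-thrombin protein; Also added: Boc-VPR-AMC substrate, 15 µM final; Timing: enzyme reaction carried out at room temperature; Signal: fluorescence, ex 355 nm, em 460 nm; Measure: % inhibition of thrombin; Controls: enzyme without compound as high, wells lacking enzyme as low.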
KLK5 inh – kallikrein 5 (human) inhibition. 0.59% of 210,000 active. AID 873. recombinant hK5, fluorogenic AMC substrate cleavage. inhibition, % at 5 µM;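 active means inhibition of 40% or more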;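 further: 0% = enzyme controls without compound and 100% = no-enzyme blanks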
Target sequence (Q9Y337 67-293 limits assumed): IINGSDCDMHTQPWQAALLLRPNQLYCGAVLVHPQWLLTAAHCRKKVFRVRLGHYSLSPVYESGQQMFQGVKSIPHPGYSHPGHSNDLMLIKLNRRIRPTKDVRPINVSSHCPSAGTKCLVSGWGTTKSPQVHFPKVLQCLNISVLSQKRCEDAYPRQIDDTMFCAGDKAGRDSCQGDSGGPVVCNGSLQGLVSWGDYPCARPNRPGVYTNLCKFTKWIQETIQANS
EP2 mod – modulates human prostaglandin E2 receptor EP2 signaling; P43116; EP2-expressing cells, cAMP HTRF FRET, PGE2 co-stimulation; induction, % at 25 µM; 0.83% of 260,000 active; AID 940;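 active means compounds whose cAMP rise, as percent of the full-agonist control response, exceeds 60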;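 further: rat C6 glioma line stably carrying human EP2 under a CMV promoter; the protocol text gives 20 µM as final concentration; 100% = response of wells given 1 µM PGE2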
* hit, by the source's call; / = not tested or not shown. A selection: hits, their analogues and other compounds. The true share with any hit is near 2.1%.

SMILES	PGE2 EP2 inh	FXIa inh	FXIIa inh 1536	Thrombin inh	KLK5 inh	EP2 mod
COCC(=O)NC(c1ccc(OC)c(OC)c1)c1nccn1C (stereo unspecified)	/	/	/	/	/	-10.7
C[C@@H]1CN(C(=O)c2cc(-c3ccc4c(c3)OCCO4)n[nH]2)[C@H](C)CN1Cc1ccco1	0.6	/	/	/	/	-27.4
Cc1ccc(OCC(=O)Nc2nnn(C)n2)c(C)c1	7.6	28.1	43.1*	3.6	-17.4	29.0
CCc1cccc(CC)c1NC(=O)CSc1nnc(-c2ccco2)n1CC	6.7	/	/	/	/	-46.0
O=C(Cc1cccc2ccccc12)Nc1ccc(C(=O)NCC2CCCO2)cc1 (stereo unspecified)	13.1	/	/	/	/	-100.8
NS(=O)(=O)c1ccc(Oc2ccc(S(N)(=O)=O)cc2)cc1	9.0	13.1	34.0	/	11.1	-26.2
CCCCCC(=O)Nc1ccc2ccccc2c1	12.3	17.0	21.9	26.6	124.2*	-64.5
O=C(NCC(=O)N1CCN(S(=O)(=O)/C=C/c2ccccc2)CC1)c1ccc(Cl)cc1	8.0	2.3	12.9	2.3	3.9	4.3
O=[N+]([O-])c1cncc([N+](=O)[O-])c1Nc1ccccc1Cl	6.0	30.1	44.1*	11.5	16.0	-47.3
Cc1ccc(-c2cc(C(=O)Nc3ccc(S(=O)(=O)Nc4cc(C)on4)cc3)c3ccccc3n2)c(C)c1	12.0	6.2	72.2*	3.2	7.0	39.2
CC(C)Nc1nc(NC(C)C)nc(N(C#N)CC#N)n1	5.0	/	/	/	/	-47.1
Cc1ccc(NC(=O)CCn2cccc2)cc1C	6.2	14.1	43.0*	31.6	31.5	11.2
CN(c1ccccc1)c1nc(-n2ccnc2)nc(-n2ccnc2)n1	/	-6.2	17.1	-4.3	-5.6	25.6
CCc1nn2c(N3CCC(O)CC3)c3c(nc2c1-c1cccs1)CCC3	10.6	/	/	/	/	-53.2
Cc1c(/C(Cc2ccccc2)=N/O)c2ccccc2n1C	0.8	1.3	6.9	-0.6	-5.0	63.4*
O=C(NCC(=O)N1CCN(S(=O)(=O)/C=C/c2ccccc2)CC1)c1ccccc1F	3.5	25.7	56.7*	/	39.1	-13.1
CCCSc1nc(N2CCOCC2)c2c(c1C#N)CC(C)(C)SC2	12.7	-6.5	-12.4	-11.5	-25.1	64.6*
CN(Cc1ccon1)C(=O)CC1C(=O)NCCN1CC1CCCCC1 (stereo unspecified)	4.3	60.0*	28.3	-1.7	35.3	13.8
Cn1c(NC(=O)c2cccnc2)nc2ccccc21	51.5*	-8.0	1.1	-0.4	-18.7	16.6
O=C(CSc1ccc(-c2nc3ccccc3[nH]2)cn1)Nc1cccc(F)c1	49.1*	/	/	/	/	-91.5
O=C(Nc1cnc2ccccc2c1)c1cccnc1	2.9	1.6	15.9	-0.7	-7.4	-21.9
O=C(NCCCn1ccnc1)c1ccccc1NS(=O)(=O)c1ccc(F)c(F)c1	1.9	4.5	-4.7	16.9	86.5*	10.4
O=C(NCc1ccc(F)cc1)c1ccc(S(=O)(=O)Nc2cccc(C(F)(F)F)c2)cc1	3.9	5.3	9.7	25.2	49.3*	-12.7
O=C(Nc1cccc2ccccc12)N1CCCN(c2c(Cl)cncc2Cl)CC1	40.6*	-1.1	3.1	-2.2	-2.1	-60.5
CCOc1ccc(C2C3CN(C)CC=C3C(C#N)=C(N)C2(C#N)C#N)cc1OC (stereo unspecified)	8.1	/	/	/	/	-1.2
SMILES	PGE2 EP2 inh	FXIa inh	FXIIa inh 1536	Thrombin inh	KLK5 inh	EP2 mod
O=C(O)c1ccccc1SCC(=O)N1CCCCC1	11.2	4.8	7.8	2.3	-0.4	-2.9
COc1ccc(NC(=O)CSc2nc3cccnc3n2Cc2ccccc2)c(OC)c1	10.6	/	/	/	/	6.3
O=C1c2ccccc2NC(c2c(Cl)cccc2Cl)N1Cc1ccccc1 (stereo unspecified)	3.9	-1.1	15.7	5.8	5.8	26.1
O=c1cc(CN2CCN(c3ccc(F)cc3)CC2)c2cc3c(cc2o1)CCCC3	7.8	18.4	27.0	17.0	40.3*	8.0
CCOC(=O)c1c(N)nn(C(=O)C(C)C)c1-c1ccccc1	9.9	6.3	12.5	4.7	-13.1	62.6*
O=C(CN(Cc1cccs1)C(=O)CCC(=O)Nc1nccs1)NCc1ccccc1	6.9	7.6	106.8*	16.7	104.6*	42.5
O=C1CCC(c2ccccc2)=NN1c1nc2ccccc2s1	55.7*	/	/	/	/	-16.1
CC(C)NC(=O)C1CC(c2ccc(Cl)c(Cl)c2)=NO1 (stereo unspecified)	7.7	/	/	/	/	-89.1
COc1ccccc1N1CCN(CC(O)c2ccc3c(c2)OCCCO3)CC1 (stereo unspecified)	7.6	/	/	/	/	-17.9
CC(=O)Cn1c(CN2CCOCC2)nc2c1c(=O)n(C)c(=O)n2C	10.2	/	/	/	/	-15.7
Cc1oc2c(c1C(=O)N1CCC[C@H](C(=O)c3cccs3)C1)CCCC2	4.7	/	/	/	/	8.9
Cc1ccc(CN(CCCn2ccnc2)Cc2cnn(C3CCCCC3)c2)s1	6.2	/	/	/	/	-42.9
COc1ccccc1C1(NC(=O)CCn2nccc2C)CCCC1	3.8	/	/	/	/	-19.8
COC(=O)CC1C(=O)NCCN1C(=O)Nc1cccc(Cl)c1 (stereo unspecified)	3.0	1.6	8.9	-0.7	5.0	-10.9
CCn1c(SCC(=O)N2c3ccccc3Sc3ccccc32)nnc1-c1ccccc1	9.3	/	/	/	/	16.9
CCn1cc(CN(Cc2cc(OC)ccc2OC)CC2CCCO2)c(C)n1 (stereo unspecified)	0.4	/	/	/	/	37.3
COc1cccc(C2N(c3ccccc3)CCN2c2ccccc2)c1OC	3.0	-5.5	2.8	-7.4	-4.5	64.3*
COc1cc2c(cc1OC)C(c1ccncc1)N(Cc1cccc(C)c1OC)CC2 (stereo unspecified)	5.0	/	/	/	/	-17.4
CCOC(=O)CSc1snnc1-c1ccccc1	13.2	-8.7	58.3*	-4.8	-15.1	24.4
CCOc1ccc(NC(=S)Nc2ccc3nsnc3c2)cc1	43.9*	-0.3	11.1	-5.1	-18.4	-119.3
COc1ccc(CN(C(=O)c2snc(C(N)=O)c2N)C(C(=O)NC(C)(C)C)c2ccco2)cc1 (stereo unspecified)	1.6	-8.7	43.1*	-2.9	11.1	9.3
COC(=O)c1cc2ccsc2n1Cc1nc(-c2cccc(Cl)c2)oc1C	11.1	-11.0	0.7	-6.4	32.9	61.5*
CC(C)(C)C(=O)CSc1ncnc2c1cnn2-c1ccccc1	5.9	42.6*	18.5	-4.6	24.0	-52.1
Cc1sc2nc(C3CC3)n(C3CCN(CC(=O)N4CCCC4)CC3)c(=O)c2c1C	/	/	/	/	/	-54.6

Bioassay records (PubChem BioAssay)
